Test results: ChEMBL document CHEMBL5303300, “EUbOPEN Chemogenomics Library - Multiplex” (2023)
Where “and” joins values, the source holds several entries; their conditions need not be identical. Equal values may be shown once.

Tested on: U2OS
Assay: Multiplex assay against U2OS
Format: toxicity, cell-based
Conditions: human, number of replicates 2
Outline: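 At seeding, live cells were stained with Hoechst33342, BioTracker Green Microtubule Cytoskeleton Dye, MitoTracker Red and Annexin V Alexa Fluor 680. After compound addition they were imaged on a CQ1 microscope at 37°C and 5% CO2, and CellPathfinder machine-learning gating sorted them into Hoechst high-intensity objects or normal cells, with normal cells further split into healthy, pyknosed or fragmented nuclei and pyknosed cells into mitotic or apoptotic. Tubulin, mitochondrial-mass and membrane-permeability phenotypes are given as per cents of cells with healthy nuclei.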

[1] = 12 h, 1 µM, compound concentration 1 uM
[2] = 12 h, 10 µM, compound concentration 10 uM
[3] = 24 h, 1 µM, compound concentration 1 uM
[4] = 24 h, 10 µM, compound concentration 10 uM
[5] = 48 h, 1 µM, compound concentration 1 uM
[6] = 48 h, 10 µM, compound concentration 10 uM

## CCNc1ccc(-c2nn(-c3ccccc3C)c3c2C(C)Cc2nc(NC(=O)OC)sc2-3)cn1.O=C(O)C(F)(F)F (stereo not given)
[1]
  Population Apoptotic (%): 72% and 80%
  Population Fragmented Nuclei (%): 14% and 11%
  Population Healthy Nuclei (%): 71% and 73%
  Population Hoechst High Intensity Objects (%): 0% and 1%
  Population Membrane Permeable-Phenotype (%): 5% and 2%
  Population Mitochondria Different-Phenotype (%): 5% and 4%
  Population Mitotic Cells (%): 27% and 20%
  Population Normal (%): 100% and 98%
  Population Pyknosed Nuclei (%): 14%
  Population Tubulin-Different-Phenotype (%): 55% and 24%
  Total Cell Count: 200 and 68
[2]
  Population Apoptotic (%): 83% and 88%
  Population Fragmented Nuclei (%): 32% and 18%
  Population Healthy Nuclei (%): 25% and 55%
  Population Hoechst High Intensity Objects (%): 0%
  Population Membrane Permeable-Phenotype (%): 28% and 25%
  Population Mitotic Cells (%): 16% and 11%
  Population Normal (%): 100% and 99%
  Population Pyknosed Nuclei (%): 42% and 25%
  Population Tubulin-Different-Phenotype (%): 57% and 88%
[3]
  Population Apoptotic (%): 84% and 75%
  Population Fragmented Nuclei (%): 14% and 6%
  Population Healthy Nuclei (%): 63% and 74%
  Population Hoechst High Intensity Objects (%): 0%
  Population Membrane Permeable-Phenotype (%): 2% and 8%
  Population Mitochondria Different-Phenotype (%): 9% and 2%
  Population Mitotic Cells (%): 15% and 25%
  Population Normal (%): 100%
  Population Pyknosed Nuclei (%): 21% and 19%
  Population Tubulin-Different-Phenotype (%): 58% and 34%
  Total Cell Count: 176 and 63
[4]
  Population Apoptotic (%): 72% and 89%
  Population Healthy Nuclei (%): 18% and 39%
  Population Hoechst High Intensity Objects (%): 0%
  Population Membrane Permeable-Phenotype (%): 14% and 32%
  Population Mitochondria Different-Phenotype (%): 28% and 63%
  Population Mitotic Cells (%): 27% and 10%
  Population Normal (%): 100% and 99%
  Population Pyknosed Nuclei (%): 29% and 45%
  Population Tubulin-Different-Phenotype (%): 42% and 83%
[5]
  Population Apoptotic (%): 72% and 80%
  Population Fragmented Nuclei (%): 9% and 7%
  Population Healthy Nuclei (%): 52% and 57%
  Population Hoechst High Intensity Objects (%): 0% and 1%
  Population Membrane Permeable-Phenotype (%): 6% and 7%
  Population Mitochondria Different-Phenotype (%): 9% and 2%
  Population Mitotic Cells (%): 27% and 20%
  Population Normal (%): 99% and 98%
  Population Pyknosed Nuclei (%): 37% and 35%
  Population Tubulin-Different-Phenotype (%): 69% and 25%
  Total Cell Count: 157 and 71
[6]
  Population Apoptotic (%): 90% and 93%
  Population Healthy Nuclei (%): 10% and 28%
  Population Hoechst High Intensity Objects (%): 0%
  Population Membrane Permeable-Phenotype (%): 66% and 43%
  Population Mitotic Cells (%): 10% and 6%
  Population Normal (%): 100% and 99%
  Population Pyknosed Nuclei (%): 33% and 61%
  Population Tubulin-Different-Phenotype (%): 100% and 84%

## CCc1cnn2c(NCc3ccc[n+]([O-])c3)cc(N3CCCCC3CCO)nc12 (stereo not given)
[1]
  Population Apoptotic (%): 58% and 91%
  Population Healthy Nuclei (%): 22% and 40%
  Population Hoechst High Intensity Objects (%): 0%
  Population Membrane Permeable-Phenotype (%): 25% and 12%
  Population Mitochondria Different-Phenotype (%): 12% and 2%
  Population Normal (%): 100%
  Population Pyknosed Nuclei (%): 34% and 49%
  Population Tubulin-Different-Phenotype (%): 75% and 86%
[2]
  Population Apoptotic (%): 78% and 66%
  Population Fragmented Nuclei (%): 17% and 14%
  Population Healthy Nuclei (%): 40% and 47%
  Population Hoechst High Intensity Objects (%): 0%
  Population Mitochondria Different-Phenotype (%): 11% and 0%
  Population Mitotic Cells (%): 21% and 33%
  Population Normal (%): 100%
  Population Pyknosed Nuclei (%): 42% and 38%
  Population Tubulin-Different-Phenotype (%): 44% and 76%
[3]
  Population Apoptotic (%): 100%
  Population Healthy Nuclei (%): 20% and 30%
  Population Hoechst High Intensity Objects (%): 0% and 1%
  Population Membrane Permeable-Phenotype (%): 20% and 10%
  Population Mitotic Cells (%): 0%
  Population Normal (%): 100% and 98%
  Population Pyknosed Nuclei (%): 32% and 53%
  Population Tubulin-Different-Phenotype (%): 100% and 82%
[4]
  Population Apoptotic (%): 87% and 82%
  Population Fragmented Nuclei (%): 14% and 12%
  Population Healthy Nuclei (%): 34% and 33%
  Population Hoechst High Intensity Objects (%): 4% and 1%
  Population Membrane Permeable-Phenotype (%): 6% and 10%
  Population Mitochondria Different-Phenotype (%): 6% and 8%
  Population Mitotic Cells (%): 12% and 17%
  Population Normal (%): 95% and 98%
  Population Pyknosed Nuclei (%): 51% and 53%
  Population Tubulin-Different-Phenotype (%): 43% and 63%
[5]
  Population Apoptotic (%): 100% and 97%
  Population Healthy Nuclei (%): 25% and 16%
  Population Hoechst High Intensity Objects (%): 0% and 3%
  Population Membrane Permeable-Phenotype (%): 12% and 31%
  Population Mitochondria Different-Phenotype (%): 25% and 21%
  Population Mitotic Cells (%): 0% and 2%
  Population Normal (%): 100% and 96%
  Population Pyknosed Nuclei (%): 28% and 74%
  Population Tubulin-Different-Phenotype (%): 75% and 100%
[6]
  Population Apoptotic (%): 95% and 82%
  Population Fragmented Nuclei (%): 10% and 19%
  Population Healthy Nuclei (%): 18% and 11%
  Population Hoechst High Intensity Objects (%): 1%
  Population Mitochondria Different-Phenotype (%): 45% and 33%
  Population Normal (%): 98%
  Population Pyknosed Nuclei (%): 71% and 68%
  Population Tubulin-Different-Phenotype (%): 81% and 83%

## CS(=O)(=O)c1ccc(NC(=O)c2cccc(COc3ccc(Br)cc3CNCCO)c2)c(Cl)c1.O=CO
[1]
  Population Apoptotic (%): 80% and 76%
  Population Fragmented Nuclei (%): 11%
  Population Healthy Nuclei (%): 76% and 84%
  Population Hoechst High Intensity Objects (%): 0%
  Population Mitotic Cells (%): 20% and 24%
[2]
  Population Apoptotic (%): 85% and 71%
  Population Healthy Nuclei (%): 50% and 72%
  Population Hoechst High Intensity Objects (%): 0%
[3]
  Population Apoptotic (%): 50% and 79%
  Population Fragmented Nuclei (%): 7% and 3%
  Population Healthy Nuclei (%): 69% and 78%
  Population Hoechst High Intensity Objects (%): 0%
  Population Mitotic Cells (%): 50% and 20%
[4]
  Population Apoptotic (%): 77%
  Population Healthy Nuclei (%): 33% and 65%
  Population Hoechst High Intensity Objects (%): 0%
  Population Mitotic Cells (%): 46% and 22%
[5]
  Population Apoptotic (%): 83% and 87%
  Population Fragmented Nuclei (%): 7%
  Population Healthy Nuclei (%): 67% and 79%
  Population Hoechst High Intensity Objects (%): 0%
[6]
  Population Apoptotic (%): 100% and 94%
  Population Healthy Nuclei (%): 23% and 57%
  Population Hoechst High Intensity Objects (%): 0%
  Population Mitotic Cells (%): 0% and 5%

## CS(=O)(=O)c1ccc(C(=O)Nc2cccc(COc3ccc(Br)cc3CN[C@H]3CCC[C@@H]3O)c2)c(Cl)c1.O=CO
[1]
  Population Apoptotic (%): 50% and 70%
  Population Healthy Nuclei (%): 78% and 79%
  Population Hoechst High Intensity Objects (%): 0%
  Population Normal (%): 100%
[2]
  Population Apoptotic (%): 59% and 100%
  Population Healthy Nuclei (%): 70% and 80%
  Population Hoechst High Intensity Objects (%): 0%
  Population Normal (%): 99% and 100%
[3]
  Population Apoptotic (%): 87% and 73%
  Population Healthy Nuclei (%): 71% and 82%
  Population Hoechst High Intensity Objects (%): 0%
  Population Normal (%): 100%
[4]
  Population Apoptotic (%): 88% and 79%
  Population Healthy Nuclei (%): 47% and 63%
  Population Hoechst High Intensity Objects (%): 0%
  Population Normal (%): 100% and 99%
[5]
  Population Apoptotic (%): 44% and 86%
  Population Healthy Nuclei (%): 80% and 83%
  Population Hoechst High Intensity Objects (%): 0%
  Population Normal (%): 100%
[6]
  Population Apoptotic (%): 92%
  Population Healthy Nuclei (%): 50% and 57%
  Population Hoechst High Intensity Objects (%): 1% and 0%
  Population Normal (%): 98% and 100%
